Measured values collected from several papers.
Protocols differ between the studies behind these lines.
GUK1: GUK1 (Homo sapiens, UniProt Q16774)
CA9: Carbonic anhydrase 9 (CA9, Homo sapiens, UniProt Q16790)
ART1: ART1 (Homo sapiens, UniProt P52961)

With `Nc1ncnc2c1ncn2[C@@H]1O[C@H](CO[P@](=O)(O)O[P@](=O)(O)O[P@@](=O)(O)S)[C@@H](O)[C@H]1O` the Kd was 40 µM (GUK1; binding; ITC).
The Ki of `O=C(OCc1cn(-c2ccc(Cl)cc2)nn1)c1ccc(=O)oc1` is reported as 21.9 µM (CA9; enzyme activity; inhibitor; stopped-flow).
With `NC(=O)c1cccnc1` the Ki was 8300 µM (ART1; enzyme activity; inhibitor; fluorescence).
For `CC[C@H](C)[C@H](NC(=O)[C@H](CCC(=O)O)NC(=O)[C@H](CO)NC(=O)[C@@H](NC(=O)[C@@H](N)CO)C(C)C)C(=O)N[C@@H](CCC(N)=O)C(=O)N[C@@H](CC(C)C)C(=O)N[C@@H](CCSC)C(=O)N[C@@H](Cc1cnc[nH]1)C(=O)N[C@@H](CC(N)=O)C(=O)N[C@@H](CC(C)C)C(=O)NCC(=O)N[C@@H](CCCCN)C(=O)N[C@@H](Cc1cnc[nH]1)C(=O)N[C@@H](CC(C)C)C(=O)N[C@@H](CC(N)=O)C(=O)N[C@@H](CO)C(=O)N[C@@H](CCSC)C(=O)N[C@@H](CCC(=O)O)C(=O)N[C@@H](CCCNC(=N)N)C(=O)N[C@H](C(=O)N[C@@H](CCC(=O)O)C(=O)N[C@@H](Cc1c[nH]c2ccccc12)C(=O)N[C@@H](CC(C)C)C(=O)N[C@@H](CCCNC(=N)N)C(=O)N[C@@H](CCCCN)C(=O)N[C@@H](CCCCN)C(=O)N[C@@H](CC(C)C)C(=O)N[C@@H](CCC(N)=O)C(=O)N[C@@H](CC(=O)O)C(=O)N[C@H](C(=O)N[C@@H](Cc1cnc[nH]1)C(=O)N[C@@H](CC(N)=O)C(=O)N[C@@H](Cc1ccccc1)C(N)=O)C(C)C)C(C)C`, the Kd was 1.61 µM (Albumin (ALB, Bos taurus, UniProt P02769); binding; BLI).
The Ki of `N#CSCc1cc(=O)oc2cc(O)ccc12` is reported as 0.0274 µM (CA9; enzyme activity; inhibitor; stopped-flow).
`O=C(O)CCc1ccccc1` gave a Kd of 2110 µM (Inward rectifier potassium channel 2 (KCNJ2, Homo sapiens, UniProt P63252); binding; MST).
`Nc1nc2c(ncn2[C@@H]2O[C@H](COP(=O)(O)O)[C@@H](O)[C@H]2O)c(=O)[nH]1` gave a Kd of 39 µM (GUK1; binding; ITC).
For `O=C(NCc1cn(-c2ccc([N+](=O)[O-])cc2)nn1)c1ccc(=O)oc1`, the Ki was 7.5 µM (CA9; enzyme activity; inhibitor; stopped-flow).
With `Nc1ncnc2c1ncn2[C@@H]1O[C@H](COP(=O)(O)OP(=O)(O)OC[C@H]2OC(O)[C@H](O)[C@@H]2O)[C@@H](O)[C@H]1O` (some centres unmarked) the Ki was 4900 µM (ART1; enzyme activity; inhibitor; fluorescence).
For `Cc1ccc(-n2cc(CNC(=O)c3ccc(=O)oc3)nn2)cc1`, the Ki was 14.5 µM (CA9; enzyme activity; inhibitor; stopped-flow).
For `N#CSCCCCOc1ccc2c(-c3ccccc3)cc(=O)oc2c1`, the Ki was 0.258 µM (CA9; enzyme activity; inhibitor; stopped-flow).
